# Assay results of several laboratories.
# Protocols differ between the studies behind these lines.
# Organism: Staphylococcus aureus
# Effect on: microbial growth
SMILES,test,system,conditions,MIC
O=[N+]([O-])c1ccc(-c2nc3cc(F)ccc3[nH]2)o1,broth dilution,ATCC700699 MRSA,drug-resistant strain,4 µg/mL
CCN1CCN(C(=O)Cc2ccc(Nc3ncc(F)c(Nc4ccc(C(=O)Nc5ccccc5Cl)cc4)n3)cc2)CC1,,NCTC8325,,> 30 µM
C=CCn1c(-c2ccc([N+](=O)[O-])cc2)nc2ccc(C)cc21,broth dilution,ATCC43300 MRSA,drug-resistant strain,64 µg/mL
NC[C@H]1O[C@H](O[C@H]2[C@H](O)[C@@H](O[C@H]3O[C@H](CO)[C@@H](O)[C@H](N)[C@H]3O)[C@H](N)C[C@@H]2N)[C@H](O)[C@@H](O)[C@@H]1O,,USA300,,256 µg/mL
CCCCCCCC(=O)NP(=O)(O)O,,ATCC33591 MRSA,drug-resistant strain,> 200 µg/mL
Clc1ccccc1-c1nc2ccccc2[nH]1,broth dilution,ATCC43300 MRSA,drug-resistant strain,128 µg/mL
Cc1ccc2[nH]c3c(c2c1)CCCC3NCCc1ccc(O)cc1 (stereo not shown),broth dilution,MRSA USA300,,16 µg/mL
CN[C@H](CC(C)C)C(=O)N[C@H]1C(=O)N[C@@H](CC(N)=O)C(=O)N[C@H]2C(=O)N[C@H]3C(=O)N[C@H](C(=O)N[C@H](C(=O)O)c4cc(O)cc(O)c4-c4cc3ccc4O)[C@H](O)c3ccc(c(Cl)c3)Oc3cc2cc(c3O[C@@H]2O[C@H](CO)[C@@H](O)[C@H](O)[C@H]2O[C@H]2C[C@](C)(N)[C@H](O)[C@H](C)O2)Oc2ccc(cc2Cl)[C@H]1O,,NEWMAN,,1 µg/mL
Cc1ccc2nc(-c3cccnc3)[nH]c2c1,broth dilution,ATCC43300 MRSA,drug-resistant strain,128 µg/mL
Cc1onc(-c2ccccc2)c1C(=O)N[C@@H]1C(=O)N2[C@@H]1SC(C)(C)[C@@H]2C(=O)O,broth dilution,MRSA,,32 µg/mL
CCC(CC)c1cc(CCN2CCCN(Cc3ccc(C(F)(F)F)cc3)CC2)nc(-c2ccncc2)n1,,ATCCBAA1720,"drug-resistant strain, clinical isolate",6 µg/mL
CCCCCCCC/C=C\CCCCCCCC(=O)C(F)(F)P(=O)(O)O,,ATCC33591 MRSA,drug-resistant strain,> 200 µg/mL
C/C(=C\C(=O)OCCCCCCCCC(=O)O)C[C@@H]1OC[C@H](C[C@@H]2O[C@H]2[C@@H](C)[C@H](C)O)[C@@H](O)[C@H]1O,,BAA1556 MRSA,drug-resistant strain,> 8000 µM
CN[C@H](CC(C)C)C(=O)N[C@H]1C(=O)N[C@@H](CC(N)=O)C(=O)N[C@H]2C(=O)N[C@H]3C(=O)N[C@H](C(=O)N[C@H](C(=O)O)c4cc(O)cc(O)c4-c4cc3ccc4O)[C@H](O)c3ccc(c(Cl)c3)Oc3cc2cc(c3O[C@@H]2O[C@H](CO)[C@@H](O)[C@H](O)[C@H]2O[C@H]2C[C@](C)(N)[C@H](O)[C@H](C)O2)Oc2ccc(cc2Cl)[C@H]1O,broth dilution,ATCCBAA41,drug-resistant strain,1 µg/mL
O=C(CCCCC1CCCCC1)CP(=O)(O)O,,ATCC33591 MRSA,drug-resistant strain,> 200 µg/mL
COc1cc(Cc2cnc(N)nc2N)cc(OC)c1OC,broth dilution,,,~16.6 µM
O=[N+]([O-])c1ccc(/C=N/Nc2nc(Nc3ccccc3)nc(N3CCOCC3)n2)o1,,,,29 µM
COC(=O)c1cc(-c2cccc(NC(=S)Nc3ccc(OC)cc3)c2)on1,broth dilution,ATCC29213,,> 64 µg/mL
COc1ccc(-c2nc3ccc(C)cc3[nH]2)cc1O,broth dilution,ATCC43300 MRSA,drug-resistant strain,128 µg/mL
C[C@H]1COCCN1c1nc(NCc2cccnc2C(F)(F)F)c2cccnc2n1,broth dilution,MRSA,,128 µg/mL
CO[C@H]1[C@H](O[C@H]([C@H]2O[C@@H](n3ccc(=O)[nH]c3=O)[C@H](O)[C@@H]2O)[C@H](NCCCNC(=O)[C@@H](NC(=O)[C@@H](NC(=O)N[C@H](C(=O)O)C(C)C)[C@@H]2CCN=C(N)N2)[C@@H](OC(=O)CCCCC(C)C)C(C)C)C(=O)O)O[C@H](CN)[C@H]1O,,NEWMAN,,> 32 µg/mL
CCCCCCCCCCCC(=O)C(F)(F)P(=O)(O)O,,ATCC33591 MRSA,drug-resistant strain,> 200 µg/mL
COC(=O)c1cc(-c2cccc(NC(=S)Nc3ccccc3Cl)c2)on1,broth dilution,ATCC29213,,> 64 µg/mL
CN[C@H](CC(C)C)C(=O)N[C@H]1C(=O)N[C@@H](CC(N)=O)C(=O)N[C@H]2C(=O)N[C@H]3C(=O)N[C@H](C(=O)N[C@H](C(=O)O)c4cc(O)cc(O)c4-c4cc3ccc4O)[C@H](O)c3ccc(c(Cl)c3)Oc3cc2cc(c3O[C@@H]2O[C@H](CO)[C@@H](O)[C@H](O)[C@H]2O[C@H]2C[C@](C)(N)[C@H](O)[C@H](C)O2)Oc2ccc(cc2Cl)[C@H]1O,broth dilution,BAA44 MRSA,drug-resistant strain,0.59 µM
O=C(Nc1cccc(-c2cc(C(=O)O)no2)c1)Nc1ccc(Cl)c(Cl)c1,broth dilution,ATCC29213,,> 64 µg/mL
CCCCCCCCCCCCCCCC(=O)CP(=O)(O)O,,ATCC33591 MRSA,drug-resistant strain,100 µg/mL
CNC(C)[C@@H]1CC[C@@H](N)[C@@H](O[C@H]2[C@H](O)[C@@H](O[C@H]3OC[C@](C)(O)[C@H](NC)[C@H]3O)[C@H](N)C[C@@H]2N)O1 (stereo partly shown),,NCTC8325,,0.5 to 1 µM
O=C(CCCCCCCCCCOc1ccccc1)NP(=O)(O)O,,ATCC33591 MRSA,drug-resistant strain,100 µg/mL
CC[C@H]1OC(=O)[C@H](C)[C@@H](O[C@H]2C[C@@](C)(OC)[C@@H](O)[C@H](C)O2)[C@H](C)[C@@H](O[C@@H]2O[C@H](C)C[C@H](N(C)C)[C@H]2O)[C@](C)(O)C[C@@H](C)C(=O)[C@H](C)[C@@H](O)[C@]1(C)O,,USA300,,32 µg/mL
Clc1ccc(Cn2c(-c3ccc(Cl)cc3)nc3ccccc32)cc1,broth dilution,ATCC43300 MRSA,drug-resistant strain,16 µg/mL
CCC1C(=NOCc2cn(-c3ccccc3)nn2)CC(c2ccccc2)OC1c1ccccc1 (stereo not shown),broth dilution,MTCC96,24 h,50 µg/mL
CC(=O)c1ccc(NC(=O)Nc2ccc(Cl)c(C(F)(F)F)c2)cc1,,NCTC8325,,30 µM
Cc1ccc2nc(-c3cccc(O)c3)[nH]c2c1,broth dilution,ATCC43300 MRSA,drug-resistant strain,64 µg/mL
CC(c1ccc(Cl)c(Cl)c1)n1cnc2cc3c(cc21)CCCC3 (stereo not shown),,,,3.1 to 6.3 µg/mL
Cc1ccccc1-n1c(Cn2cnc3c(N)ncnc32)nc2cccc(C)c2c1=O,,NCTC8325,,> 30 µM
COC(=O)c1cc(-c2ccc(OC)c(NC(=O)Nc3ccc(Cl)c(Cl)c3)c2)on1,broth dilution,ATCC29213,,> 64 µg/mL
Cc1ccc2[nH]c3c(c2c1)CCCC3NCCc1ccc(Br)cc1 (stereo not shown),broth dilution,ATCC29213,,4 µg/mL
COC(=O)c1cc(-c2cccc(NC(=S)NC3CCCCC3)c2)on1,broth dilution,ATCC29213,,> 64 µg/mL
Cc1ccc2nc(-c3ccccc3O)[nH]c2c1,broth dilution,ATCC43300 MRSA,drug-resistant strain,256 µg/mL
COC(=O)c1cc(-c2cccc(NC(=S)Nc3cc(C(F)(F)F)cc(C(F)(F)F)c3)c2)on1,broth dilution,ATCC29213,,8 to 16 µg/mL
CNC(=O)c1cc(Sc2ccc(NC(=S)Nc3ccc(Cl)c(C(F)(F)F)c3)cc2)ccn1,,NCTC8325,,3 µM
COC(=O)c1cc(-c2cccc(NC(=O)Nc3ccc(F)cc3F)c2)on1,broth dilution,ATCC29213,,> 64 µg/mL
CC1(C)CC[C@]2(C(=O)O)CC[C@]3(C)C(=CC[C@@H]4[C@@]5(C)CC[C@H](O)C(C)(C)[C@@H]5CC[C@]43C)[C@@H]2C1,,ATCC25923,,32 µg/mL
Clc1ccc(-c2nc3ccccc3[nH]2)cc1,broth dilution,ATCC43300 MRSA,drug-resistant strain,128 µg/mL
COC(=O)c1cc(-c2cccc(NC(=S)Nc3ccc([N+](=O)[O-])cc3)c2)on1,broth dilution,ATCC29213,,> 64 µg/mL
CN[C@H](CC(C)C)C(=O)N[C@H]1C(=O)N[C@@H](CC(N)=O)C(=O)N[C@H]2C(=O)N[C@H]3C(=O)N[C@H](C(=O)N[C@H](C(=O)O)c4cc(O)cc(O)c4-c4cc3ccc4O)[C@H](O)c3ccc(c(Cl)c3)Oc3cc2cc(c3O[C@@H]2O[C@H](CO)[C@@H](O)[C@H](O)[C@H]2O[C@H]2C[C@](C)(N)[C@H](O)[C@H](C)O2)Oc2ccc(cc2Cl)[C@H]1O,,ATCC700699,drug-resistant strain,0.39 µg/mL
